Assay results reported in ChEMBL document CHEMBL1125894, “Dual-action cephalosporins: cephalosporin 3'-quaternary ammonium quinolones” (1991).
≈ marks a conversion by molar mass, not a printed value.

What was measured:
Escherichia coli [1] = assay: In vitro antibacterial activity against Escherichia coli 257; assay type: functional
Procedure, shortened: (§1)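 Serial 2-fold dilutions in the NCCLS broth microdilution method for aerobic nonfastidious organisms, with an 18-h incubation. The value is reported as the minimum inhibitory concentration (MIC).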

Staphylococcus aureus [2] = assay: In vitro antibacterial activity against Staphylococcus aureus 95(MR); assay type: functional
Procedure, shortened: (§2)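 Staphylococci were tested by the standard agar dilution procedure using serial 2-fold dilutions of agent. The value is reported as the MIC.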

Streptococcus pyogenes [3] = assay: In vitro antibacterial activity against Streptococcus pyogenes 4; assay type: functional
Procedure, shortened: (§3)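 Broth macrodilution with serial 2-fold dilutions in cation-supplemented Mueller-Hinton broth containing 10% goat serum. The value is reported as the MIC.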

Enterobacter cloacae [4] = assay: In vitro antibacterial activity against Enterobacter cloacae 5699; assay type: functional; procedure, shortened: as §1
Serratia marcescens [5] = assay: In vitro antibacterial activity against Serratia marcescens SM; assay type: functional; procedure, shortened: as §1
Streptococcus pneumoniae [6] = assay: In vitro antibacterial activity against Streptococcus pneumoniae 6301; assay type: functional; procedure, shortened: as §3
Citrobacter freundii = assay: In vitro antibacterial activity against Citrobacter freundii BS 16; assay type: functional; procedure, shortened: as §1
Enterobacter cloacae [7] = assay: In vitro antibacterial activity against Enterobacter cloacae P99; assay type: functional; procedure, shortened: as §1
Klebsiella pneumoniae = assay: In vitro antibacterial activity against Klebsiella pneumoniae A; assay type: functional; procedure, shortened: as §1
Pseudomonas aeruginosa [8] = assay: In vitro antibacterial activity against Pseudomonas aeruginosa 5712; assay type: functional; procedure, shortened: as §1
Staphylococcus aureus [9] = assay: In vitro antibacterial activity against Staphylococcus aureus Smith(MS); assay type: functional; procedure, shortened: as §2
Streptococcus pneumoniae [10] = assay: In vivo activity in murine against Streptococcus pneumoniae 6301 infection after sc administration.; assay type: functional
Procedure, shortened: (§4)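 Mouse protection test in CD1 Swiss albino mice (18–20 g). Mice were infected intraperitoneally with 0.5 mL of a diluted bacterial suspension, then treated within 5 min with one 1.0 mL subcutaneous dose at the dorsal base of the neck. Doses ranged from 0.05 to 250 mg/kg, with six mice per group. ED50 was calculated by the Reed–Muench method.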

[11] = target: T1, Penicillin-binding protein 1B (Escherichia coli K-12) (UniProt P02919); assay: Concentration required for 90% inhibition against 90 kDa penicillin-binding protein 1b binding using [14C]-Pen G as the radioligand.
T1 sequence (whole entry): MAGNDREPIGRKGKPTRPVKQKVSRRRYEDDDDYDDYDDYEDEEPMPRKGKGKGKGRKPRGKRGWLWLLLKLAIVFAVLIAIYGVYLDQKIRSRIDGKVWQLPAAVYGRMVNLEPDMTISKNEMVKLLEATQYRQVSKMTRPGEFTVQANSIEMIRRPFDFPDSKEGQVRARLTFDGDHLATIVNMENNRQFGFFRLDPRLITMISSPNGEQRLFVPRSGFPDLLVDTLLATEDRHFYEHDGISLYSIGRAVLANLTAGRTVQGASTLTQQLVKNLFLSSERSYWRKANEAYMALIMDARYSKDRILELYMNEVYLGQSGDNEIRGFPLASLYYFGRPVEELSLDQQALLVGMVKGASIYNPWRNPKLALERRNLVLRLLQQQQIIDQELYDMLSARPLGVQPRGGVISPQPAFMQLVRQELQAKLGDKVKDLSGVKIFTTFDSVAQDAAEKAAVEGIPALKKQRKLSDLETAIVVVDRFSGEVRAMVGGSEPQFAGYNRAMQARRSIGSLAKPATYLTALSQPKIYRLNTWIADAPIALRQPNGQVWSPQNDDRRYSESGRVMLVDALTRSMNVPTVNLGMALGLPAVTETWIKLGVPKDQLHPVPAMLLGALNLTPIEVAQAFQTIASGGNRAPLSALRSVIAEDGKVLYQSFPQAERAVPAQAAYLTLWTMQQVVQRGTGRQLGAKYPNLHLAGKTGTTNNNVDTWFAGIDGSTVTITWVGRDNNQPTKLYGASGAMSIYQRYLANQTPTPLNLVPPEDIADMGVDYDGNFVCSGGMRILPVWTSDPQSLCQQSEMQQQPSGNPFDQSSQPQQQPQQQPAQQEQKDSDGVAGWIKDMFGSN
Procedure, shortened: (§5)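 Solubilized membranes from sonicated E. coli DC-0 were used. PBP binding was measured as inhibition of [14C]penicillin G binding to each PBP.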

Serratia marcescens [12] = assay: In vivo activity in murine against Serratia marcescens SM infection after sc administration.; assay type: functional; procedure, shortened: as §4
Escherichia coli [13] = assay: Concentration required for 90% inhibition against 60 kDa penicillin-binding protein 3 binding using [14C]-Pen G as the radioligand.; procedure, shortened: as §5
[14] = target: T2, Peptidoglycan D,D-transpeptidase MrdA (Escherichia coli K-12) (UniProt P0AD65); assay: Concentration required for 90% inhibition against 66 kDa penicillin-binding protein 2 binding using [14C]-Pen G as the radioligand.; procedure, shortened: as §5
T2 sequence (whole entry): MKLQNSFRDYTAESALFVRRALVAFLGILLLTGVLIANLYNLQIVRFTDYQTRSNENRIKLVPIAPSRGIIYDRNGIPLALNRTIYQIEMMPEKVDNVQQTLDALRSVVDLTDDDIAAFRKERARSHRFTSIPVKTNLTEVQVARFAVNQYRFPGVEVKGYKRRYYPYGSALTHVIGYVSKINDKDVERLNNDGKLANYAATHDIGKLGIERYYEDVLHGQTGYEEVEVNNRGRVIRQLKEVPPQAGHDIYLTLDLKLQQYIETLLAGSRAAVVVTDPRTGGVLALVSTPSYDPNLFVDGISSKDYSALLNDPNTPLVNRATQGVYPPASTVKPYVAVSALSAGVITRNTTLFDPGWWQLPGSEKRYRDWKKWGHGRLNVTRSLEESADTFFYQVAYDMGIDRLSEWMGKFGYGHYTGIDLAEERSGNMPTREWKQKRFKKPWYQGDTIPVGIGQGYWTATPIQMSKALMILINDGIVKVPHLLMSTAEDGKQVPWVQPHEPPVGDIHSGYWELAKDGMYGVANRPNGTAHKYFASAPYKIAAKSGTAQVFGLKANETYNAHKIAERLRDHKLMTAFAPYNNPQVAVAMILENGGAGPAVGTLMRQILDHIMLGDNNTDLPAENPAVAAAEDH

Escherichia coli [15] = assay: Antibacterial activity against Escherichia coli DC-O; assay type: functional; procedure, shortened: as §1
Pseudomonas aeruginosa [16] = assay: In vivo activity in murine against Pseudomonas aeruginosa 5712 infection after sc administration.; assay type: functional; details: Pseudomonas aeruginosa, sc; read-out: ED50
Procedure, shortened: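 Mouse protection test in CD1 Swiss albino mice (18–20 g) infected intraperitoneally with 0.5 mL of diluted P. aeruginosa suspension. Mice received 1.0 mL subcutaneously at the neck base within 5 min of infection and a second treatment 3 h after infection. Doses ranged from 0.05 to 250 mg/kg, with six mice per group. ED50 was calculated by the Reed–Muench method.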

[17] = target: T3, Penicillin-binding protein 1A (Escherichia coli K-12) (UniProt P02918); assay: Concentration required for 90% inhibition against 90 kDa penicillin-binding protein 1a binding using [14C]-Pen G as the radioligand.; procedure, shortened: as §5
T3 sequence (whole entry): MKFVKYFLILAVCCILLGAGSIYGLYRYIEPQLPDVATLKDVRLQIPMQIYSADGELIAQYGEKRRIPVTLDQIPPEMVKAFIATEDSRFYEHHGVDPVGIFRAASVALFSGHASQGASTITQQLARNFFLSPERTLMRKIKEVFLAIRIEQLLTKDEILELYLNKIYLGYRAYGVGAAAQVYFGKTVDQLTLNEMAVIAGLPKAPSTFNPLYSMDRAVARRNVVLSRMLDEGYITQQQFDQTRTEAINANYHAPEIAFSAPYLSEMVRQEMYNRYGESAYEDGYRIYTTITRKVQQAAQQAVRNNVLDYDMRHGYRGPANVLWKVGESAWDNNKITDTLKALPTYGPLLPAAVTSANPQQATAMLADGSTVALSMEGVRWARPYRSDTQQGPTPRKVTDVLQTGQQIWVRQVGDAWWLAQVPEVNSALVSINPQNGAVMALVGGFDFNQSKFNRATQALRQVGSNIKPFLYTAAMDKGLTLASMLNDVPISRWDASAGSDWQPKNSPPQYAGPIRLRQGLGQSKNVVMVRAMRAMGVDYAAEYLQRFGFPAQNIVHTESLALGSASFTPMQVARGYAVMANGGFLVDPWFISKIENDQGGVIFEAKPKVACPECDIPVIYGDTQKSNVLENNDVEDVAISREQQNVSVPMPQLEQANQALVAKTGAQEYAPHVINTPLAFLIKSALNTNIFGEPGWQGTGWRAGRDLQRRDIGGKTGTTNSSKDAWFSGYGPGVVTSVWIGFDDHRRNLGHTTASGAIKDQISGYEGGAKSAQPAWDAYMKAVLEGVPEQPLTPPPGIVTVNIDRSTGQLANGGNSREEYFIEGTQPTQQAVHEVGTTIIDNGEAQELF

Streptococcus pyogenes [18] = assay: In vivo activity in murine against Streptococcus pyogenes 4 infection after sc administration.; assay type: functional; procedure, shortened: as §4
Escherichia coli [19] = assay: In vivo activity in murine against Escherichia coli 257 infection after sc administration.; assay type: functional; details: Escherichia coli, sc; read-out: ED50; procedure, shortened: as §4

Structure (SMILES) | MIC (Escherichia coli [1]) | MIC (Staphylococcus aureus [2]) | MIC (Streptococcus pyogenes [3]) | MIC (Enterobacter cloacae [4]) | MIC (Serratia marcescens [5]) | MIC (Streptococcus pneumoniae [6]) | MIC (Citrobacter freundii) | MIC (Enterobacter cloacae [7]) | MIC (Klebsiella pneumoniae) | MIC (Pseudomonas aeruginosa [8]) | MIC (Staphylococcus aureus [9]) | further results
C[N+]1(CC2=C(C(=O)[O-])N3C(=O)[C@@H](NC=O)[C@H]3SC2)CCN(c2c(F)cc3c(=O)c(C(=O)O)cn(CCF)c3c2F)CC1 | 2 µg/mL (≈ 3.28 µM) | 1 µg/mL (≈ 1.64 µM) | 8 µg/mL (≈ 13.1 µM) | 4 µg/mL (≈ 6.56 µM) | 8 µg/mL (≈ 13.1 µM) | 16 µg/mL (≈ 26.2 µM) | 16 µg/mL (≈ 26.2 µM) | 0.5 µg/mL (≈ 0.82 µM) | 2 µg/mL (≈ 3.28 µM) | 128 µg/mL (≈ 210 µM) | 4 µg/mL (≈ 6.56 µM) | 
CO/N=C(\C(=O)N[C@@H]1C(=O)N2C(C(=O)O)=C(COC(C)=O)CS[C@H]12)c1csc(N)n1 [CEFOTAXIME] | 0.031 µg/mL (≈ 0.0681 µM) | 128 µg/mL (≈ 281 µM) | < 0.008 µg/mL | 0.125 µg/mL (≈ 0.274 µM) | 0.25 µg/mL (≈ 0.549 µM) | 0.016 µg/mL (≈ 0.0351 µM) | 128 µg/mL (≈ 281 µM) | 64 µg/mL (≈ 141 µM) | 0.031 µg/mL (≈ 0.0681 µM) | 64 µg/mL (≈ 141 µM) | 1 µg/mL (≈ 2.2 µM) | ED50 (Streptococcus pneumoniae [10]): 90 mg/kg; Concentration [11]: 0.5 µg/mL; ED50 (Serratia marcescens [12]): > 50 mg/kg; Concentration (Escherichia coli [13]): 0.1 µg/mL; Concentration [14]: 100 µg/mL; MIC (Escherichia coli [15]): 0.06 µg/mL (≈ 0.132 µM); ED50 (Pseudomonas aeruginosa [16]): > 250 mg/kg; Concentration [17]: 0.1 µg/mL; ED50 (Streptococcus pyogenes [18]): 7 mg/kg; ED50 (Escherichia coli [19]): 0.37 mg/kg
C[N+]1(CC2=C(C(=O)[O-])N3C(=O)[C@@H](NC(=O)COc4ccccc4)[C@H]3SC2)CCN(c2ccccc2)CC1 | 32 µg/mL (≈ 61.2 µM) | 128 µg/mL (≈ 245 µM) | 0.031 µg/mL (≈ 0.0593 µM) | 64 µg/mL (≈ 122 µM) | > 128 µg/mL | 0.125 µg/mL (≈ 0.239 µM) | > 128 µg/mL | > 128 µg/mL | 32 µg/mL (≈ 61.2 µM) | > 128 µg/mL | 0.063 µg/mL (≈ 0.121 µM) | 
CCn1cc(C(=O)O)c(=O)c2cc(F)c(N3CC[N+](C)(CC4=C(C(=O)[O-])N5C(=O)[C@@H](NC(=O)/C(=N\OC)c6csc(N)n6)[C@H]5SC4)CC3)cc21 | 0.5 µg/mL (≈ 0.686 µM) | 4 µg/mL (≈ 5.49 µM) | 0.125 µg/mL (≈ 0.172 µM) | 1 µg/mL (≈ 1.37 µM) | 1 µg/mL (≈ 1.37 µM) | 0.063 µg/mL (≈ 0.0864 µM) | 4 µg/mL (≈ 5.49 µM) | 1 µg/mL (≈ 1.37 µM) | 1 µg/mL (≈ 1.37 µM) | 64 µg/mL (≈ 87.8 µM) | 2 µg/mL (≈ 2.74 µM) | 
